In ChEMBL document CHEMBL2434891, “Design, synthesis, and in vitro cancer cell growth inhibition evaluation and antimalarial testing of trioxanes installed in cyclic 2-enoate substructures” (Eur J Med Chem, 2013):

How the values were obtained:
NCI-H23 = assay: Cytotoxicity against human NCI-H23 cells after 72 hrs by SRB assay; format: functional; conditions: NCI-H23, 72 h
U-251 = assay: Cytotoxicity against human U251 cells after 72 hrs by SRB assay; format: functional; conditions: U-251, 72 h
SF-295 = assay: Cytotoxicity against human SF295 cells after 72 hrs by SRB assay; format: functional; conditions: SF-295, 72 h
SF-268 = assay: Cytotoxicity against human SF268 cells after 72 hrs by SRB assay; format: functional; conditions: SF-268, 72 h
MV4-11 = assay: Antiproliferative activity against human MV4-11 cells after 72 hrs by MTT assay; format: functional, cell-based; conditions: MV4-11, 72 h
MKN-74 = assay: Cytotoxicity against human MKN74 cells after 72 hrs by SRB assay; format: functional; conditions: MKN-74, 72 h
HCT-15 = assay: Cytotoxicity against human HCT15 cells after 72 hrs by SRB assay; format: functional; conditions: HCT-15, 72 h
SNB-78 = assay: Cytotoxicity against human SNB78 cells after 72 hrs by SRB assay; format: functional; conditions: SNB-78, 72 h
SNB-75 = assay: Cytotoxicity against human SNB75 cells after 72 hrs by SRB assay; format: functional; conditions: SNB-75, 72 h
DU-145 = assay: Cytotoxicity against human DU145 cells after 72 hrs by SRB assay; format: functional; conditions: DU-145, 72 h
PC-3 = assay: Cytotoxicity against human PC3 cells after 72 hrs by SRB assay; format: functional; conditions: PC-3, 72 h
KM12 = assay: Cytotoxicity against human KM12 cells after 72 hrs by SRB assay; format: functional; conditions: KM12, 72 h
MDA-MB-231 = assay: Cytotoxicity against human MDA-MB-231 cells after 72 hrs by SRB assay; format: functional; conditions: MDA-MB-231, 72 h
MKN-28 = assay: Cytotoxicity against human MKN28 cells after 72 hrs by SRB assay; format: functional; conditions: MKN-28, 72 h
HCT-116 = assay: Cytotoxicity against human HCT116 cells after 72 hrs by SRB assay; format: functional, cell-based; conditions: HCT-116, 72 h
Procedure, shortened: (§1)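 Adherent cells grown at 37 °C and 5% CO2. Seeded at 1×10^4/well 24 h before dosing, then 72 h at 10–0.01 µg/mL final. Fixed with cold 50% TCA, stained with 0.4% SRB, dye extracted in 10 mM Tris, read at 540 nm.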

MCF7 = assay: Cytotoxicity against human MCF7 cells after 72 hrs by SRB assay; format: functional; conditions: MCF7, 72 h
NCI-H226 = assay: Cytotoxicity against human NCI-H226 cells after 72 hrs by SRB assay; format: functional; conditions: NCI-H226, 72 h
HCC 2998 = assay: Cytotoxicity against human HCC2998 cells after 72 hrs by SRB assay; format: functional; conditions: HCC 2998, 72 h
[1] = Cytotoxicity against human MKN1 cells after 72 hrs by SRB assay; format: functional; conditions: MKN-1, 72 h
OVCAR-5 = assay: Cytotoxicity against human OVCAR5 cells after 72 hrs by SRB assay; format: functional; conditions: OVCAR-5, 72 h
A549 = assay: Cytotoxicity against human A549 cells after 72 hrs by SRB assay; format: functional, cell-based; conditions: A549, 72 h; procedure, shortened: as §1
OVCAR-8 = assay: Cytotoxicity against human OVCAR8 cells after 72 hrs by SRB assay; format: functional; conditions: OVCAR-8, 72 h
[2] = Cytotoxicity against human BSY1 cells after 72 hrs by SRB assay; format: functional; conditions: BSY-1, 72 h
DMS-273 = assay: Cytotoxicity against human DMS273 cells after 72 hrs by SRB assay; format: functional; conditions: DMS-273, 72 h
SK-OV-3 = assay: Cytotoxicity against human SKOV3 cells after 72 hrs by SRB assay; format: functional; conditions: SK-OV-3, 72 h
ACHN = assay: Cytotoxicity against human ACHN cells after 72 hrs by SRB assay; format: functional
NCI-H522 = assay: Cytotoxicity against human NCI-H522 cells after 72 hrs by SRB assay; format: functional; conditions: NCI-H522, 72 h
OVCAR-4 = assay: Cytotoxicity against human OVCAR4 cells after 72 hrs by SRB assay; format: functional; conditions: OVCAR-4, 72 h
[3] = read-out: LC50 (the source's name)
[4] = read-out: pLC50 (the source's name) (converted)

## COc1ccc(C2O[C@]34CC(c5cccc(Cl)c5)OC(=O)C3=C[C@@]2(C)OO4)cc1 (stereo partly drawn)
NCI-H23
  TGI: 40 µM
NCI-H23; read-out: GI50
  GI50: 18 µM
NCI-H23; [3]
  CC50: 93 µM
NCI-H23; read-out: pGI50 (converted)
  GI50: 16.6 µM
NCI-H23; [4]
  CC50: 79.4 µM
U-251
  TGI: 36 µM
U-251; read-out: GI50
  GI50: 18 µM
U-251; [3]
  CC50: 73 µM
U-251; read-out: pGI50 (converted)
  GI50: 15.8 µM
U-251; [4]
  CC50: 69.2 µM
SF-295
  TGI: 33 µM
SF-295; read-out: GI50
  GI50: 18 µM
SF-295; [3]
  CC50: 62 µM
SF-295; read-out: pGI50 (converted)
  GI50: 18.2 µM
SF-295; [4]
  CC50: 60.3 µM
SF-268
  TGI: 41 µM
SF-268; read-out: GI50
  GI50: 18 µM
SF-268; [3]
  CC50: 94 µM
SF-268; read-out: pGI50 (converted)
  GI50: 13.8 µM
SF-268; [4]
  CC50: 91.2 µM
MV4-11
  IC50: 0.549 µM
MKN-74
  TGI: 44 µM
MKN-74; read-out: GI50
  GI50: 15 µM
MKN-74; [3]
  CC50: 100 µM
MKN-74; read-out: pGI50 (converted)
  GI50: 14.1 µM
MKN-74; [4]
  CC50: 95.5 µM
HCT-15
  TGI: 24 µM
HCT-15; read-out: GI50
  GI50: 4.4 µM
HCT-15; [3]
  CC50: 100 µM
HCT-15; read-out: pGI50 (converted)
  GI50: 3.72 µM
HCT-15; read-out: pLC50 (converted)
  CC50: > 100 µM
SNB-78
  TGI: 34 µM
SNB-78; read-out: GI50
  GI50: 14 µM
SNB-78; [3]
  CC50: 84 µM
SNB-78; read-out: pGI50 (converted)
  GI50: 12.6 µM
SNB-78; [4]
  CC50: 91.2 µM
SNB-75
  TGI: 28 µM
SNB-75; read-out: GI50
  GI50: 12 µM
SNB-75; [3]
  CC50: 67 µM
SNB-75; read-out: pGI50 (converted)
  GI50: 12.3 µM
SNB-75; [4]
  CC50: 63.1 µM
DU-145
  TGI: 29 µM
DU-145; read-out: GI50
  GI50: 15 µM
DU-145; [3]
  CC50: 54 µM
DU-145; read-out: pGI50 (converted)
  GI50: 16.6 µM
DU-145; [4]
  CC50: 56.2 µM
PC-3
  TGI: 28 µM
PC-3; read-out: GI50
  GI50: 15 µM
PC-3; [3]
  CC50: 55 µM
PC-3; read-out: pGI50 (converted)
  GI50: 13.2 µM
PC-3; [4]
  CC50: 56.2 µM
KM12
  TGI: 51 µM
KM12; read-out: GI50
  GI50: 25 µM
KM12; [3]
  CC50: 100 µM
KM12; read-out: pGI50 (converted)
  GI50: 17.8 µM
KM12; [4]
  CC50: 85.1 µM
MDA-MB-231
  TGI: 26 µM
MDA-MB-231; read-out: GI50
  GI50: 12 µM
MDA-MB-231; [3]
  CC50: 58 µM
MDA-MB-231; read-out: pGI50 (converted)
  GI50: 5.37 µM
MDA-MB-231; [4]
  CC50: 51.3 µM
MKN-28
  TGI: 40 µM
MKN-28; read-out: GI50
  GI50: 14 µM
MKN-28; [3]
  CC50: 100 µM
MKN-28; read-out: pGI50 (converted)
  GI50: 11 µM
MKN-28; read-out: pLC50 (converted)
  CC50: > 100 µM
HCT-116
  IC50: 7.67 µM
  TGI: 20 µM
HCT-116; read-out: GI50
  GI50: 4.1 µM
HCT-116; [3]
  CC50: 100 µM
HCT-116; read-out: pGI50 (converted)
  GI50: 3.39 µM
HCT-116; [4]
  CC50: 70.8 µM
MCF7
  TGI: 27 µM
MCF7; read-out: GI50
  GI50: 11 µM
MCF7; [3]
  CC50: 69 µM
MCF7; read-out: pGI50 (converted)
  GI50: 10 µM
MCF7; [4]
  CC50: 87.1 µM
NCI-H226
  TGI: 48 µM
NCI-H226; read-out: GI50
  GI50: 20 µM
NCI-H226; [3]
  CC50: 100 µM
NCI-H226; read-out: pGI50 (converted)
  GI50: 17.8 µM
NCI-H226; [4]
  CC50: 91.2 µM
HCC 2998
  TGI: 30 µM
HCC 2998; read-out: GI50
  GI50: 15 µM
HCC 2998; [3]
  CC50: 62 µM
HCC 2998; read-out: pGI50 (converted)
  GI50: 6.31 µM
HCC 2998; [4]
  CC50: 61.7 µM
[1]
  TGI: 17 µM
[1]; read-out: GI50
  GI50: 4.5 µM
[1]; [3]
  CC50: 49 µM
[1]; read-out: pGI50 (converted)
  GI50: 2.09 µM
[1]; [4]
  CC50: 9.12 µM
OVCAR-5
  TGI: 17 µM
OVCAR-5; read-out: GI50
  GI50: 5.3 µM
OVCAR-5; [3]
  CC50: 42 µM
OVCAR-5; read-out: pGI50 (converted)
  GI50: 2.75 µM
OVCAR-5; [4]
  CC50: 26.3 µM
A549
  IC50: 10.2 µM
  TGI: 38 µM
A549; read-out: GI50
  GI50: 18 µM
A549; [3]
  CC50: 78 µM
A549; read-out: pGI50 (converted)
  GI50: 17.8 µM
A549; [4]
  CC50: 77.6 µM
OVCAR-8
  TGI: 41 µM
OVCAR-8; read-out: GI50
  GI50: 12 µM
OVCAR-8; [3]
  CC50: 100 µM
OVCAR-8; read-out: pGI50 (converted)
  GI50: 9.33 µM
OVCAR-8; read-out: pLC50 (converted)
  CC50: > 100 µM
[2]
  TGI: 26 µM
[2]; read-out: GI50
  GI50: 12 µM
[2]; [3]
  CC50: 57 µM
[2]; read-out: pGI50 (converted)
  GI50: 5.01 µM
[2]; [4]
  CC50: 46.8 µM
DMS-273
  TGI: 31 µM
DMS-273; read-out: GI50
  GI50: 14 µM
DMS-273; [3]
  CC50: 69 µM
DMS-273; read-out: pGI50 (converted)
  GI50: 10.2 µM
DMS-273; [4]
  CC50: 74.1 µM
SK-OV-3
  TGI: 29 µM
SK-OV-3; read-out: GI50
  GI50: 16 µM
SK-OV-3; [3]
  CC50: 54 µM
SK-OV-3; read-out: pGI50 (converted)
  GI50: 19.1 µM
SK-OV-3; [4]
  CC50: 58.9 µM
ACHN
  TGI: 29 µM
ACHN; read-out: GI50
  GI50: 16 µM
ACHN; [3]
  CC50: 55 µM
ACHN; read-out: pGI50 (converted)
  GI50: 15.5 µM
ACHN; [4]
  CC50: 56.2 µM
NCI-H522
  TGI: 8.6 µM
NCI-H522; read-out: GI50
  GI50: 2.7 µM
NCI-H522; [3]
  CC50: 100 µM
NCI-H522; read-out: pGI50 (converted)
  GI50: 2 µM
NCI-H522; [4]
  CC50: 22.4 µM
OVCAR-4
  TGI: 24 µM
OVCAR-4; read-out: GI50
  GI50: 9.2 µM
OVCAR-4; [3]
  CC50: 59 µM
OVCAR-4; read-out: pGI50 (converted)
  GI50: 1.55 µM
OVCAR-4; [4]
  CC50: 41.7 µM
